Rows were chosen to be rich in hits. Some 0.72% of all compounds tested hit in one or more screens of this group.
hIAP act: human IAP activation; P09923; purified human IAP, CDP-Star luminescence, 30 min; hits give high values; 1 = vehicle-only enzyme, 0 = enzyme-free background; activation factor at 10 µM; 0.16% of 330,000 active; AID 2524;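 active = activation factor of the enzyme at least 2-fold when tested at 20 µM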
Target sequence (P09923 whole entry, looked up): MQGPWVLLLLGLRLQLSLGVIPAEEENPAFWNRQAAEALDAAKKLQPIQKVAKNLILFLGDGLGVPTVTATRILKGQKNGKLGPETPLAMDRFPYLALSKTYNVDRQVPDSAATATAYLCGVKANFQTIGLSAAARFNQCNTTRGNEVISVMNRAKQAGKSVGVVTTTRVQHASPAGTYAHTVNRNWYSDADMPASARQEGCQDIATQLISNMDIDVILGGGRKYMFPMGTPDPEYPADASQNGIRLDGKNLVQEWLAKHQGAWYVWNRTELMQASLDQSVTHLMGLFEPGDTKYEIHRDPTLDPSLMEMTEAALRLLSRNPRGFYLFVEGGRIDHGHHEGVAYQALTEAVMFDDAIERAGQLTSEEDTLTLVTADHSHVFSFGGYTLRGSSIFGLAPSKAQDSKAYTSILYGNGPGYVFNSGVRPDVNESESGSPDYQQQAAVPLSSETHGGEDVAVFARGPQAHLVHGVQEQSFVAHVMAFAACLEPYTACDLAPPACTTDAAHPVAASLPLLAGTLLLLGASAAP
mIAP act: mouse IAP activation. activation factor at 10 µM. 0.24% of 330,000 active. muIAP, CDP-Star luminescence, 30 min; hits give high values; 1 = vehicle-only enzyme signal, 0 = enzyme-free wells;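 active = activation factor of at least 2 at 20 µM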
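Assay system: mouse IAP enzyme; Reagent: CDP-Star chemiluminescent phosphatase substrate; Compound: DMSO-dissolved test compounds; Incubation: 30 min, room temperature; Technique: luminescence from enzymatic CDP-Star hydrolysis; Controls: DMSO-only wells and no-enzyme negative control.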
mIAP block: mouse IAP inhibition; AID 2806; 0.2% of 330,000 active; inhibition, % at 10 µM; purified mouse IAP, CDP-Star luminescence, 30 min;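 active = inhibition of at least 40% at 10 µM in the primary screen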;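 also: plate controls were DMSO with enzyme for no effect and no enzyme wells for full effect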
bIAP activator: increases bovine intestinal alkaline phosphatase activity. purified bovine IAP, CDP-star luminescence, 30 min; hits give high values; fold of DMSO-control signal, blank-subtracted. activation factor at 20 µM. 0.17% of 200,000 active. AID 1016;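 active = activation factor of 2 or more at 20 µM, a signal rise over negative controls twice the positive control's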
hIAP block: blocks human intestinal alkaline phosphatase; purified IAP, CDP-Star luminescence, 30 min; inhibition, % at 10 µM; 0.12% of 330,000 active;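 active = inhibition reaching a set limit with compound at 10 µM in the primary screen, cut at about 35% in these data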;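 also: plate controls were DMSO wells with enzyme for no effect and no-enzyme buffer wells for full effect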
bIAP inh: intestinal alkaline phosphatase (bovine) inhibition; AID 1019; purified bovine IAP, CDP-star luminescence, 30 min; inhibition, % at 20 µM; 190,000 tested, under 10 active;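 active = over 50% inhibition of intestinal alkaline phosphatase at 20 µM in the single-dose screen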
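Assay system – bovine IAP enzyme · Quantity – bovine IAP at 1/65,000,000 final dilution · Detection – CDP-star luminescence signal · Times – 30 min reaction at room temperature · Also added – CDP-star substrate at 30 µM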
mIAP inh conf: mouse IAP inhibition confirmation; shares compounds with mIAP block; purified mouse IAP, CDP-Star luminescence, 30 min; inhibition, % at 10 µM; 4.7% of 11,000 active; AID 434971;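 active = inhibition of at least 40% at 10 µM in either of the two replicates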;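 also: plate controls were DMSO wells with enzyme for no effect and buffer wells lacking enzyme for full effect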
* marks the source's active call; other numbers are inactive results; i = inactive; nt = no result shown.

SMILES	hIAP act	mIAP act	mIAP block	bIAP activator	hIAP block	bIAP inh	mIAP inh conf
Cn1nc(OC(=O)Nc2cccc(Cl)c2)cc1C(F)(F)F	0.94	3.4*	-241	0.9	6	7	-151
C#CCOCCOCCOCCNc1nc(N2CCN(C(=O)CCCCCCCCCCNC(=O)[C@H]([C@@H](C)CC)n3cc(CCCCN=C(N)N)nn3)CC2)nc(N2CCN(C(=O)CCCCCCCCCCNC(=O)[C@@H]([C@H](C)O)n3cc(C)nn3)CC2)n1	1.1	4.7*	-366	nt	-8	nt	i
CCc1cc(Cn2nc(-c3ccccc3)cc2C(=O)NCc2cccc(Br)c2)on1	0.93	6.6*	i	nt	7	nt	-180
S=C(NCCC(c1ccccc1)c1ccccc1)Nc1ccc(Cl)cc1	1.1	5.9*	-491	1.3	-15	-32	-110
NS(=O)(=O)c1cc(C(=O)N=Nc2c(O)[nH]c3ccccc23)ccc1Cl	0.86	0.54	46*	nt	14	nt	48*
Cc1ccc(C(=O)c2cn[nH]c2-c2cc(Cl)ccc2O)cc1	1.1	0.97	3	1.5	-7	-51	nt
O=C(NC[C@@H]1CC[C@@H](Cc2ccc(-c3ccccc3)cc2)O1)Nc1ccc(Br)cc1	nt	4.2*	-325	nt	nt	nt	-310
C#CCOCCOCCOCCNc1nc(N2CCN(C(=O)CCCCCCCCCCNC(=O)[C@H]([C@@H](C)CC)n3cc(CCCCCN)nn3)CC2)nc(N2CCN(C(=O)CCCCCCCCCCNC(=O)[C@@H]([C@H](C)CC)n3cc(CCCCCN)nn3)CC2)n1	0.97	6.6*	i	nt	3	nt	i
Cc1ccc(CNC(=O)c2cc(-c3ccccc3)nn2Cc2cc(C)no2)cc1	1	2.2*	-122	nt	0	nt	-126
Cc1ccc(-n2ncc3c(=O)n(CC(N)=O)cnc32)cc1C	1	1.1	-12	nt	-1	nt	nt
COc1cccc(CN(C)C(=O)COc2ccc(C(=O)c3ccc(Cl)cc3)cc2)c1OC	0.87	1	0	nt	13	nt	nt
Cc1ccc(Nc2ccc(C(=O)NC3CCCCC3)cn2)cc1	1	0.93	7	nt	-3	nt	nt
Cc1cc(C)cc(NC(=O)NCC2CCN(Cc3cc(C)ccc3C)CC2)c1	1.6	3.6*	-256	nt	-61	nt	-132
Cc1cccc2c1cnn2C(=O)Nc1cc(F)ccc1F	0.94	1	-5	nt	6	nt	nt
O=C1NC(=Nc2ccc(O)cc2)S/C1=C\C=C\c1ccco1	0.95	0.31	69*	nt	5	nt	88*
CCOc1ccccc1NC(=O)CN1CCC(NC(=O)Nc2ccccc2)CC1	1.8	3.5*	-249	nt	-81	nt	-199
CNC(=O)c1[nH]cnc1C(=O)Nc1ccccc1	1.4	0.89	11	nt	-40	nt	nt
O=C(N/N=C/c1ccc([N+](=O)[O-])o1)c1sc2ccccc2c1Cl	0.87	0.58	42*	nt	13	nt	54*
O=C(c1ccccc1)N1CCN(C(=O)c2ccc3c(c2)OCCO3)CC1	1.3	1.3	-26	1	-28	4	nt
CCOC(=O)[C@H]1[C@H]2COc3ccc(C)cc3[C@@H]2N2C(=O)c3cc(Cl)ccc3NC(=O)[C@@]12C	1.1	1	0	nt	-12	nt	nt
CCN(CC)S(=O)(=O)c1cccc(C(=O)NC2CCCCC2)c1	0.94	0.93	7	1	6	3	nt
O=C(Nc1ccccc1)Nc1ccccc1Br	1.2	1.5	-52	1	-16	-2	nt
Cc1cc(F)ccc1S(=O)(=O)Nc1ccccc1C(=O)Nc1ncn[nH]1	1.1	0.93	7	1.6	-9	-61	nt
O=C(Nc1ccc(Cl)cc1)N[C@@H]1c2c(ccc3ccccc23)OC[C@@H]1CO	1.1	13*	i	1.1	-11	-11	-385
CC(C)(C)OC(=O)NCCCCCc1cn([C@@H](CO)C(=O)NCCCCCCCCCCC(=O)N2CCN(C(=O)OC(C)(C)C)CC2)nn1	0.91	1.1	-7	nt	9	nt	nt
O=c1c(-c2c(O)cc(O)c3c(=O)cc(-c4ccc(O)cc4)oc23)c(-c2ccc(O)cc2)oc2cc(O)cc(O)c12	0.91	0.41	59*	nt	9	nt	65*
CS(=O)(=O)Cc1ccc(C(=O)NNC(=O)c2cc(-c3ccccc3)n[nH]2)cc1	1.3	0.79	21	nt	-26	nt	nt
COc1ccc(CCNC(=O)c2cc(-c3cc(C)cc(C)c3O)n[nH]2)cc1OC	1.8	1.1	-15	nt	-79	nt	nt
CCOC(=O)c1cc(-c2ccccc2)nn1CC1CC(c2ccc(OC)cc2)=NO1 (configuration not stated)	1.1	1	-3	nt	-15	nt	nt
Cc1cc(-c2ccccc2)n(-c2ccccc2)n1	1.2	0.28	72*	nt	-21	nt	85*

Compound activity: PubChem, Sanford-Burnham Center for Chemical Genomics
